The subject of data set [1] is Mus musculus. In words: The compound was evaluated for the mouse active Arthus (MAA) reaction activity for an ip dose of 150 mg/kg in mouse; 31-40%. Format: functional. Particulars: route intraperitoneal. The gist of the method: (§1)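 CD-1 mice were sensitized ip with a 1:1 Freund's complete adjuvant emulsion containing BSA in saline, 5 weeks before challenge. Compound was suspended in 1% Na CMC in pyrogen-free saline and given as one ip or oral dose 1 h before skin challenge with BSA. Screening doses were 150 mg/kg ip and 300 mg/kg po, with some at 75 or 50 mg/kg ip. Lesions were excised 3.5 h after challenge and weighed against controls.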

For data set [2], the system named is Mus musculus. In words: Inhibition of Mouse Active Arthus reaction following 150 mg/Kg i.p.; 41-60% inhibition. Format: functional. Particulars: Mus musculus, ip.
Data set [3] deals with Cavia porcellus. Kind of data set: Tested in delayed hypersensitivity skin reaction (DHSR) after subcutaneous administration, activity reported as percent inhibition of erythema/induration of lesion; 10/8. Type of data set: functional.
The test system of data set [4] is Mus musculus. In words: The compound was evaluated for the mouse active Arthus (MAA) reaction activity for an ip screening dose of 75 mg/kg in mouse; 31-40%. Format: functional. Particulars: route intraperitoneal. In outline: as §1
In data set [5] the test system is Cavia porcellus. Kind of data set: Tested in delayed hypersensitivity skin reaction (DHSR) after subcutaneous administration, activity reported as percent inhibition of erythema/induration of lesion; 4/0. Type of data set: functional. The gist of the method:
(§2)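 Male Hartley guinea pigs were sensitized with Mycobacterium tuberculosis in Freund's incomplete adjuvant, injected into each hind footpad and subcutaneously at the neck. After 3 weeks, 1.2 μg PPD was given intradermally. Compound in sesame oil was given sc, 3 animals per group, 30 min before and 5 h after PPD; screening dose 50 mg/kg.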

Data set [6] has as its system Mus musculus. Kind of data set: Mouse active Arthus (MAA) reaction activity was determined for an ip dose of 150 mg/kg in mouse. Type of data set: functional. Particulars: route intraperitoneal.
The test system of data set [7] is Cavia porcellus. Kind of data set: Tested in delayed hypersensitivity skin reaction (DHSR) after subcutaneous administration, activity reported as percent inhibition of erythema/induration of lesion; 1/20. Format: functional.
Data set [8] deals with Mus musculus. In words: Mouse active Arthus (MAA) reaction activity was determined for an ip dose of 150 mg/kg in mouse; 31-40%. Type of data set: functional. Conditions: route intraperitoneal.
For data set [9], the species on record is Mus musculus. In words: Mouse active Arthus (MAA) reaction activity was determined for peroral dose of 300 mg in mouse; 21-30%. Type of data set: functional.
Data set [10] has as its system Cavia porcellus. In words: Tested in delayed hypersensitivity skin reaction (DHSR) after subcutaneous administration, activity reported as percent inhibition of erythema/induration of lesion; 5/18. Format: functional. In outline: as §2
Data set [11] concerns Mus musculus. In words: Inhibition of Mouse active Arthus (MAA) reaction activity was determined for an ip dose of 150 mg/kg in mouse; 21-30%. Conditions: route intraperitoneal. Type of data set: functional.
Data set [12] has as its system Cavia porcellus. In words: Tested in delayed hypersensitivity skin reaction (DHSR) after subcutaneous administration, activity reported as percent inhibition of erythema/induration of lesion; 4/12. Format: functional. In outline: as §2
Data set [13] in a line: Acute toxicity as LD50 value was determined in mice administered intraperitoneally. Type of data set: organism-based. Particulars: mouse, in vivo, ip.
Data set [14] can be described thus: Acute toxicity as LD50 value was determined in mice administered orally. Format: organism-based. Particulars: mouse, in vivo, po.
Data set [15] deals with Mus musculus. In words: Carrageenan-induced edema was determined value for oral administration. Format: functional. Conditions: read-out: ID50 (the source's name). In outline: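 Adult male Sprague-Dawley (CD) rats, 160–200 g. Single dose in 1% CMC given 2 h before footpad injection of 0.05 mL 1% carrageenin in pyrogen-free saline. Paws removed and weighed at 3 h, with the contralateral paw as control. ID50 is the dose giving 50% edema inhibition.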
A general note: Carrageenan injected into the paw causes an acute inflammation.

Data set [16] can be described thus: Therapeutic ratio was determined for intraperitoneal administration. Format: ADME. Conditions: ip; read-out: TR.
Data set [17] is described as follows: Therapeutic ratio was determined for peroral administration. Particulars: po; read-out: TR.

We go through 13 compounds from ChEMBL document CHEMBL1122142, “Synthesis and antiinflammatory activity of hexahydrothiopyrano[4,3-c]pyrazoles and related analogues” (J Med Chem, 1982).

A value given as a limit tells only on which side of the number the result lay.

As to `CCCn1nc(-c2ccccc2)c2c1/C(=C/c1ccccc1)COC2`, the inhibition in vivo at 150 mg/kg with Mus musculus [1] was found to be 31%.
The compound `CCCn1nc(-c2ccc(Cl)cc2)c2c1/C(=C/c1ccc(Cl)cc1)CSC2` registered an inhibition in vivo at 150 mg/kg in the data set on Mus musculus [2] of 41%.
As for `COc1ccc(/C=C2\CS(=O)(=O)CC3C2=NN(CCCN2CCN(C)CC2)C3c2ccc(OC)cc2)cc1` (centres undefined), in the data set with Cavia porcellus [3], the Activity was 10. Also, in the data set with Mus musculus [4], 75 mg/kg produced 31% inhibition in vivo.
`C#CCN1N=C2/C(=C/c3ccccc3)CS(=O)(=O)CC2C1c1ccccc1` (centres undefined) yielded an Activity in the data set with Cavia porcellus [5] of 4. This compound came in with an inhibition in vivo at 150 mg/kg in the data set with Mus musculus [6] below 20%.
The compound `O=C(c1ccc(Cl)cc1)N1N=C2/C(=C/c3ccccc3)CS(=O)(=O)CC2C1c1ccccc1` (centres undefined) registered an Activity with Cavia porcellus [7] of 1. Also, in the data set with Mus musculus [8], the inhibition in vivo at 150 mg/kg was 31%.
In the case of `O=C(c1ccccc1)N1N=C2/C(=C/c3ccccc3)CS(=O)(=O)CC2C1c1ccccc1` (centres undefined), the inhibition in vivo at 150 mg/kg with Mus musculus [6] was above 60%. This compound also showed an Inhibition in the data set filed under Mus musculus [9] of 21%.
On to `CCCN1N=C2/C(=C/c3ccccc3)CN(C)CC2C1c1ccccc1` (centres undefined), for which, in the data set with Cavia porcellus [10], the Activity amounted to 5. The inhibition in vivo at 150 mg/kg in the data set on Mus musculus [2] is 41%.
In turn, `CCCN1N=C2/C(=C/c3ccccc3)C[S+]([O-])CC2C1c1ccccc1` (single isomer, unassigned; isomer A) registered an inhibition in vivo at 150 mg/kg in the data set with Mus musculus [11] of 21%.
`CCCN1N=C2/C(=C/c3ccc(OC)cc3)C[S+]([O-])CC2C1c1ccc(OC)cc1` (single isomer, unassigned; isomer A): in the data set on Cavia porcellus [12], the Activity is 4. This compound yielded an inhibition in vivo at 150 mg/kg with Mus musculus [2] of 41%.
Turning to `CCCN1N=C2/C(=C/c3ccccc3)C[S+]([O-])CC2C1c1ccccc1` (single isomer, unassigned; isomer B), the inhibition in vivo at 150 mg/kg with Mus musculus [2] turned out to be 41%.
`COc1cc2c(c(OC)c1OC)-c1ccc(OC)c(=O)cc1[C@@H](NC(C)=O)CC2` [COLCHICINE]: the median lethal dose (LD50) in [13] is 3.5 mg/kg; in data set [14], 13.5 mg/kg. In addition, the ED50 in the data set with Mus musculus [15] came out at 13.2 mg/kg. Further, the results for the selectivity ratio in [16] and in [17] were 1.5 and 1, respectively.
For `COc1ccc2c(c1)c(CC(=O)O)c(C)n2C(=O)c1ccc(Cl)cc1` [INDOMETHACIN], the ED50 in the data set with Mus musculus [15] was 517 mg/kg. Moreover, the selectivity ratio in [17] stood at 0.04.
As to `COc1ccc2cc([C@H](C)C(=O)O)ccc2c1` [NAPROXEN], the ED50 in the data set with Mus musculus [15] is 411 mg/kg.

The inhibition in vivo is the change of the read-out against control, counted positive when it falls. Read a high inhibition in vivo as strong suppression. The Inhibition is the change of the read-out against control, counted positive when it falls. Low values mean a response near the control, high ones a response far below the control. What is called LD50 is the dose expected to kill half of the subjects tested. Read a high LD50 as lower toxicity.
